ChEMBL document CHEMBL3808334, “Synthesis and in vitro evaluation of novel triazine analogues as anticancer agents and their interaction studies with bovine serum albumin” (Eur J Med Chem, 2016)

Legend:
[1] = Growth inhibition of human LOXIMVI cells assessed as cell growth at 10^-8 M incubated for 48 hrs by sulforhodamine B assay; format: functional; settings: LOX IMVI, read-out: Activity
HT-29 = assay: Growth inhibition of human HT-29 cells assessed as cell growth at 10^-8 M incubated for 48 hrs by sulforhodamine B assay; format: functional; settings: HT-29, 48 h, read-out: Activity
NCI/ADR-RES = assay: Growth inhibition of human NCI/ADR-RES cells assessed as cell growth at 10 uM incubated for 48 hrs by sulforhodamine B assay; format: functional; settings: read-out: Activity
[2] = Growth inhibition of human MOLT4 cells assessed as cell growth at 10^-6 M incubated for 48 hrs by sulforhodamine B assay; format: functional; settings: MOLT-4, 48 h, read-out: Activity
[3] = Growth inhibition of human melanoma cells incubated for 48 hrs by sulforhodamine B assay; format: functional; settings: Melanoma cell; for CC50: read-out: LC50 (the source's name)
[4] = Growth inhibition of human OVCAR8 cells assessed as cell growth at 10 uM incubated for 48 hrs by sulforhodamine B assay; format: functional; settings: OVCAR-8, 48 h, read-out: Activity
SK-MEL-28 = assay: Growth inhibition of human SK-MEL-28 cells incubated for 48 hrs by sulforhodamine B assay; format: functional; settings: SK-MEL-28, 48 h
Outline: (§1)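 Cells were plated at 5,000–40,000 per well according to doubling time and preincubated 24 h at 37 °C in 5% CO2; time-zero plates were then TCA-fixed. Five concentrations (10-fold or ½-log dilutions, DMSO stock) were incubated 48 h. Cells were TCA-fixed, stained with 0.4% SRB and read at 515 nm. GI50 was taken where [(Ti−Tz)/(C−Tz)]×100 = 50.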

CCRF-CEM = assay: Growth inhibition of human CCRF-CEM cells assessed as cell growth at 10 uM incubated for 48 hrs by sulforhodamine B assay; format: functional; settings: read-out: Activity
Outline: (§2)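 One-dose screen at 10 µM final. Cells are plated at 5,000–40,000 per well according to doubling time and preincubated 24 h at 37 °C, 5% CO₂. Compound (DMSO stock diluted in medium with 50 µg/ml gentamicin) is then added for 48 h. Growth percent is read by sulforhodamine B staining, absorbance at 515 nm.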

[5] = Growth inhibition of human OVCAR4 cells assessed as cell growth at 10^-5 M incubated for 48 hrs by sulforhodamine B assay; format: functional; settings: OVCAR-4, 48 h, read-out: Activity
[6] = Growth inhibition of human SF539 cells assessed as cell growth at 10^-7 M incubated for 48 hrs by sulforhodamine B assay; format: functional; settings: SF-539, 48 h, read-out: Activity
[7] = Growth inhibition of human OVCAR4 cells assessed as cell growth at 10^-8 M incubated for 48 hrs by sulforhodamine B assay; format: functional; settings: OVCAR-4, 48 h, read-out: Activity
[8] = Growth inhibition of human UO31 cells assessed as cell growth at 10^-4 M incubated for 48 hrs by sulforhodamine B assay; format: functional; settings: UO-31, 48 h, read-out: Activity
[9] = Growth inhibition of human LOXIMVI cells assessed as cell growth at 10 uM incubated for 48 hrs by sulforhodamine B assay; format: functional; settings: LOX IMVI, read-out: Activity
Albumin = Albumin (Bos taurus, UniProt P02769); assay: Binding affinity to bovine serum albumin assessed as binding constant in absorption spectra by Benesie-Hildebrand plot analysis; format: ADME; settings: cattle, isolated protein
Outline: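 BSA, 10 µM, in 0.1 M phosphate buffer pH 7.4, titrated with compound (0–20 µM per the figure; diluted from 10⁻³ mol L⁻¹ DMSO stocks). Run at 300 K in a 1 cm quartz cell. UV spectra taken 200–800 nm after 5 min equilibration; fluorescence excited at 280 nm, emission 351 nm, slit 10 nm. K is the intercept/slope ratio of a linear fit of 1/(A₀−A) or 1/(F₀−F) vs 1/[compound].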

SK-MEL-5 = assay: Growth inhibition of human SK-MEL-5 cells assessed as cell growth at 10^-5 M incubated for 48 hrs by sulforhodamine B assay; format: functional; settings: SK-MEL-5, 48 h, read-out: Activity
[10] = Growth inhibition of human TK10 cells incubated for 48 hrs by sulforhodamine B assay; format: functional; settings: TK-10, 48 h; outline: as §1
[11] = Growth inhibition of human SKOV3 cells incubated for 48 hrs by sulforhodamine B assay; format: functional; settings: SK-OV-3, 48 h; outline: as §1
[12] = Growth inhibition of human BT549 cells assessed as cell growth at 10 uM incubated for 48 hrs by sulforhodamine B assay; format: functional; settings: BT-549, 48 h, read-out: Activity; outline: as §2
[13] = Growth inhibition of human LOXIMVI cells assessed as cell growth at 10^-5 M incubated for 48 hrs by sulforhodamine B assay; format: functional; settings: LOX IMVI, read-out: Activity
[14] = Growth inhibition of human HCT116 cells assessed as cell growth at 10^-5 M incubated for 48 hrs by sulforhodamine B assay; format: functional; settings: HCT-116, 48 h, read-out: Activity
Outline: (§3)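 Cells seeded at 5,000–40,000/well according to doubling time and preincubated 24 h at 37 °C, 5% CO2. Time-zero plates were TCA-fixed. DMSO concentrate was diluted in medium with 50 µg/ml gentamicin to give five concentrations (10-fold or ½ log steps), then exposed 48 h. Cells were TCA-fixed, stained with 0.4% SRB and read at 515 nm. Percent growth was taken against time-zero and control; GI50, TGI and LC50 derived.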

T47D = assay: Growth inhibition of human T47D cells assessed as cell growth at 10^-6 M incubated for 48 hrs by sulforhodamine B assay; format: functional; settings: read-out: Activity
[15] = Growth inhibition of human OVCAR5 cells assessed as cell growth at 10^-4 M incubated for 48 hrs by sulforhodamine B assay; format: functional; settings: OVCAR-5, 48 h, read-out: Activity
[16] = Growth inhibition of human RXF393 cells assessed as cell growth at 10^-4 M incubated for 48 hrs by sulforhodamine B assay; format: functional; settings: RXF 393, 48 h, read-out: Activity
[17] = Growth inhibition of human HOP92 cells incubated for 48 hrs by sulforhodamine B assay; format: functional; settings: HOP-92, 48 h; outline: as §3
[18] = Growth inhibition of human UACC257 cells assessed as cell growth at 10 uM incubated for 48 hrs by sulforhodamine B assay; format: functional; settings: UACC-257, 48 h, read-out: Activity
[19] = Growth inhibition of human OVCAR8 cells assessed as cell growth at 10^-4 M incubated for 48 hrs by sulforhodamine B assay; format: functional; settings: OVCAR-8, 48 h, read-out: Activity
[20] = read-out: LC50 (the source's name)
[21] = read-out: pLC50 (the source's name) (converted)

Chain of Albumin (P02769 whole entry): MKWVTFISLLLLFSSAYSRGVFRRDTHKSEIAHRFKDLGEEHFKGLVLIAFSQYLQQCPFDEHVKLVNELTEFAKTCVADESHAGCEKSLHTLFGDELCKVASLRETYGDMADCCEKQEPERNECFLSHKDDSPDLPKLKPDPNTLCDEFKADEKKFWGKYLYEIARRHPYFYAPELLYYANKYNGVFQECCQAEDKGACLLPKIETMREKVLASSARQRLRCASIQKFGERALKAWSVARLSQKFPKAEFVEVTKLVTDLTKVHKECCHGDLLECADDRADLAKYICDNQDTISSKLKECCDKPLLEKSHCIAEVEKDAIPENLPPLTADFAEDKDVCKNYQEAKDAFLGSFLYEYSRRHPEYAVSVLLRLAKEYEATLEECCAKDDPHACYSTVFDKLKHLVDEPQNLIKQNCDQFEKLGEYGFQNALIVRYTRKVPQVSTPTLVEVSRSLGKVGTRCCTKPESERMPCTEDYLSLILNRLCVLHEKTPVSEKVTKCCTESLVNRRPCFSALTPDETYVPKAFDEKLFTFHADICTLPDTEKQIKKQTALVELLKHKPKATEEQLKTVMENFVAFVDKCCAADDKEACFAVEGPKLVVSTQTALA

c1ccc(-c2nc(Nc3ccc(-c4nc5ccccc5[nH]4)cc3)nc(N3CCOCC3)n2)cc1
growth at 0.01 µM [1]: 94% | growth at 0.01 µM (HT-29): 105% | growth at 10 µM (NCI/ADR-RES): -60.8% | growth at 1 µM [2]: 65% | GI50 [3]: 1560 nM | TGI [3]: 3180 nM | CC50 [3]: 6.52 µM | growth at 10 µM [4]: -50.4% | GI50 (SK-MEL-28; read-out: GI50): 1560 nM | CC50 (SK-MEL-28; [20]): 6.12 µM | TGI (SK-MEL-28; read-out: TGI): 3.09 µM | GI50 (SK-MEL-28; read-out: pGI50 (converted)): 1550 nM | CC50 (SK-MEL-28; [21]): 6.17 µM | TGI (SK-MEL-28; read-out: pTGI (converted)): 3.09 µM | growth at 10 µM (CCRF-CEM): -15.7% | growth at 10 µM [5]: -97% | growth at 0.1 µM [6]: 93% | growth at 0.01 µM [7]: 104% | growth at 100 µM [8]: -76% | growth at 10 µM [9]: -89% | K (Albumin): 1.2 ×10⁵ /M | growth at 10 µM (SK-MEL-5): -92% | GI50 ([10]; read-out: GI50): 2150 nM | CC50 [10, 20]: 6.58 µM | TGI ([10]; read-out: TGI): 3.76 µM | GI50 ([10]; read-out: pGI50 (converted)): 2140 nM | CC50 [10, 21]: 6.61 µM | TGI ([10]; read-out: pTGI (converted)): 3.8 µM | GI50 ([11]; read-out: GI50): 2110 nM | CC50 [11, 20]: 8.47 µM | TGI ([11]; read-out: TGI): 4.23 µM | GI50 ([11]; read-out: pGI50 (converted)): 2090 nM | CC50 [11, 21]: 8.51 µM | TGI ([11]; read-out: pTGI (converted)): 4.27 µM | growth at 10 µM [12]: 33.6% | growth at 10 µM [13]: -61% | growth at 10 µM [14]: -61% | growth at 1 µM (T47D): 78% | growth at 100 µM [15]: -75% | growth at 100 µM [16]: -61% | GI50 ([17]; read-out: GI50): 1380 nM | LC50 (concentration killing 50% of starting cells) ([17]; read-out: LC50): 6.73 µM | TGI ([17]; read-out: TGI): 3050 nM | GI50 ([17]; read-out: pGI50 (converted)): 1380 nM | LC50 (concentration killing 50% of starting cells) ([17]; read-out: pLC50 (converted)): 6.76 µM | TGI ([17]; read-out: pTGI (converted)): 3020 nM | growth at 10 µM [18]: -56.4% | growth at 100 µM [19]: -61%

Clc1ccc(-c2nc(Nc3ccc(-c4nc5ccccc5[nH]4)cc3)nc(N3CCOCC3)n2)cc1
growth at 0.01 µM [1]: 97% | growth at 0.01 µM (HT-29): 104% | growth at 10 µM (NCI/ADR-RES): -87.5% | growth at 1 µM [2]: -29% | GI50 [3]: 1070 nM | TGI [3]: 2480 nM | CC50 [3]: 5.79 µM | growth at 10 µM [4]: -73.8% | GI50 (SK-MEL-28; read-out: GI50): 1600 nM | TGI (SK-MEL-28; read-out: TGI): 3.22 µM | GI50 (SK-MEL-28; read-out: pGI50 (converted)): 1580 nM | TGI (SK-MEL-28; read-out: pTGI (converted)): 3.24 µM | growth at 10 µM (CCRF-CEM): -91.5% | growth at 10 µM [5]: -86% | growth at 0.1 µM [6]: 98% | growth at 0.01 µM [7]: 103% | growth at 100 µM [8]: -41% | growth at 10 µM [9]: -93% | K (Albumin): 1 ×10⁵ /M | growth at 10 µM (SK-MEL-5): -94% | GI50 ([10]; read-out: GI50): 1960 nM | CC50 [10, 20]: 5.97 µM | TGI ([10]; read-out: TGI): 3.42 µM | GI50 ([10]; read-out: pGI50 (converted)): 1950 nM | CC50 [10, 21]: 6.03 µM | TGI ([10]; read-out: pTGI (converted)): 3.39 µM | GI50 ([11]; read-out: GI50): 1840 nM | CC50 [11, 20]: 100 µM | TGI ([11]; read-out: TGI): 3.28 µM | GI50 ([11]; read-out: pGI50 (converted)): 1820 nM | CC50 [11, 21]: 100 µM | TGI ([11]; read-out: pTGI (converted)): 3.31 µM | growth at 10 µM [12]: -73.6% | growth at 10 µM [13]: -70% | growth at 10 µM [14]: -76% | growth at 1 µM (T47D): 19% | growth at 100 µM [15]: -16% | growth at 100 µM [16]: -30% | GI50 ([17]; read-out: GI50): 1300 nM | LC50 (concentration killing 50% of starting cells) ([17]; read-out: LC50): 5.61 µM | TGI ([17]; read-out: TGI): 2700 nM | GI50 ([17]; read-out: pGI50 (converted)): 1290 nM | LC50 (concentration killing 50% of starting cells) ([17]; read-out: pLC50 (converted)): 5.62 µM | TGI ([17]; read-out: pTGI (converted)): 2690 nM | growth at 10 µM [18]: -82.5% | growth at 100 µM [19]: -79%
